Bioassay records as filed in PubChem.
Shown are actives, neighbours in structure and some others; about 1.9% of the full set was active somewhere.
NOD2-RIPK2 inh: NOD2-RIPK2 binding disruptors in cells, primary screen, fluorescence, CHO cells, BLA complementation; Receptor-interacting serine/threonine-protein kinase 2 (Homo sapiens), O43353; AID 624267, 2012; CCF4 ratio; actives 0.38% (n = 360,000); inhibition, % at 4.98 µM; in the data active = inhibition above about 21%;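 also: 0% = vehicle only and 100% = reference blocker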
NTR1 agonist: agonists of human NTR1, primary screen, imaging, U2OS cells, beta-arrestin-GFP, high content; Neurotensin receptor type 1 (Homo sapiens), P30989; NTR1-U2OS beta-arrestin-GFP spot imaging, agonist mode; activation, % at 20 µM; actives 0.17% (n = 330,000); AID 493036, 2011;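 active = activation at or above 40% of the spot to cytoplasm intensity ratio, with at least 20 cells analyzed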;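 also: 0% = DMSO without peptide and 100% = 100 nM NTR1 peptide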
MC4R antagonist: MC4R antagonists of cAMP signaling, primary screen, cell-based, TR-FRET, antagonist arm of biased-ligand search. MC4R-expressing cells, MTII-stimulated cAMP, LANCE TR-FRET. inhibition, % at 6.5 µM. actives 0.48% (n = 360,000). AID 540295, 2011;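 active = inhibition above its plate's cutoff, the mean of tested wells on that plate plus 3 SD, cut at about 29% in these data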;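 also: 0% = Melanotan II alone and 100% = Melanotan II plus saturating MCL0020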
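System – human MC4R-expressing U2OS cells · Also added – Melanotan II · Dosing – one concentration, 6.5 µM nominal · Timing – 30-min compound, 1-h challenge, 1-h detection, room temperature · Measured by – Eu-cAMP/anti-cAMP TR-FRET, emission 671 nm · Replicates – singlicate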
MC4R barr agon: MC4R agonists recruiting beta-arrestin, primary screen, cell-based, luminescence, agonist arm of biased-ligand search; activation, % at 8.9 µM; U2OS MC4R beta-arrestin complementation; percent of melanotan II response, DMSO zero; actives 0.98% (n = 360,000); Melanocortin receptor 4 (Homo sapiens), P32245;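 active = activation above a per-plate cutoff, the mean activation of sample wells on that plate plus 3 SD, cut at about 8% in these data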
TLR9-MyD88 inh: inhibitors of TLR9-MyD88 association in cells, primary screen, cell-based, CHO, BLA complementation, fluorescence | Toll-like receptor 9 (Homo sapiens) + Myeloid differentiation primary response protein … | inhibition, % at 4.98 µM | CCF4 FRET ratio | actives 0.21% (n = 340,000) | AID 504734, 2011;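 active = inhibition above the mean over all tested compounds plus 3 SD, cut at about 21% in these data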;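 also: 0% = DMSO only wells and 100% = clavulanate BLA inhibitor control wells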
Target sequence (Q99836 whole entry, looked up): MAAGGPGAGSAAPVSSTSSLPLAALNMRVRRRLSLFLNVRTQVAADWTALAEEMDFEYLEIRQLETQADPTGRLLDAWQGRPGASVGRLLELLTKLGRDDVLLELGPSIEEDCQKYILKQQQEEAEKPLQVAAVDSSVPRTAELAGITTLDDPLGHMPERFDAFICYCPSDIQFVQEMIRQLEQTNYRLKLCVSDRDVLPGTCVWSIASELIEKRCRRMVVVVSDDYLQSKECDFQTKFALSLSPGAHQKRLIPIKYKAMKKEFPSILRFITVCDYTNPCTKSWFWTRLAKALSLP
Target sequence (Q9NR96 whole entry, looked up): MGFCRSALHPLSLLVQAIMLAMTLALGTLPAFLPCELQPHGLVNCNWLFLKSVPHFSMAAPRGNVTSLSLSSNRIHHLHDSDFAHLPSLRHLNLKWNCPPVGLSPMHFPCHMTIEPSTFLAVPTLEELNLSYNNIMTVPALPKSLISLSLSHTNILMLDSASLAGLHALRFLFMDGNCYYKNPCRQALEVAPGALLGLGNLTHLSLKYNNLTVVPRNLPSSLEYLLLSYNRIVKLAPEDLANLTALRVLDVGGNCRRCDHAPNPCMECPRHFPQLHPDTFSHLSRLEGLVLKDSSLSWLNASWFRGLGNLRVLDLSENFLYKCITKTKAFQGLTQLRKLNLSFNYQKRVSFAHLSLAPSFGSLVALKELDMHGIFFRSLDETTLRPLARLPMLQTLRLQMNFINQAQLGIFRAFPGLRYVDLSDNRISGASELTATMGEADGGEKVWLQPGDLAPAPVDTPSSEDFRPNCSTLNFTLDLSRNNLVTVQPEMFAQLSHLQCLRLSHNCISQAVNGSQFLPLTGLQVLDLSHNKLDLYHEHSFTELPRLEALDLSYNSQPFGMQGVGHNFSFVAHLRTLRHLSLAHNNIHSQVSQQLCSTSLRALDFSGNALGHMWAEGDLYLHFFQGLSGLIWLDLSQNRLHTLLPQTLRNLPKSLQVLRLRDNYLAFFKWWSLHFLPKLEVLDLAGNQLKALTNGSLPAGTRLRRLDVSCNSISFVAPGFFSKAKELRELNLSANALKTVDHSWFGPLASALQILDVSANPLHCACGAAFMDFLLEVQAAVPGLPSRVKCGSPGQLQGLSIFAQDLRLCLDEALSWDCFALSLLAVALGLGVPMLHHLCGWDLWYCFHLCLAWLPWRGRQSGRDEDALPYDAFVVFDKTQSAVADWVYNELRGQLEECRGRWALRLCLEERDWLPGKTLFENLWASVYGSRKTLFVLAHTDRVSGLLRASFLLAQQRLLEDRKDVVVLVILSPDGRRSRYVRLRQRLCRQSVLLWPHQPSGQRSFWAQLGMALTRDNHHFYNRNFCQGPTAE
TLR4-MyD88 BLA: inhibitors of TLR4-MyD88 association in cells, primary screen, cell-based, HeLa CL3-4, BLA complementation, FRET ratio; Toll-like receptor 4 (Homo sapiens) + Myeloid differentiation primary response protein …; HeLa CL3-4 TLR4/MyD88 BLA complementation; inhibition, % at 8.4 µM; actives 0.18% (n = 200,000); in the data active = inhibition above about 25%;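 also: 0% = vehicle and 100% = reference inhibitor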
TLR9-MyD88 cf: TLR9-MyD88 association inhibitors, retest, confirmation, cell-based, CHO, BLA complementation, fluorescence, triplicate; shares compounds with TLR9-MyD88 inh; CCF4 FRET ratio; inhibition, % at 4.98 µM; actives 51% (n = 680);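 active = mean inhibition across three repeats above about 21% taken from the earlier screen, limit read from the data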;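 also: blue over green emission ratio reports constitutive TLR9 MyD88 association via BLA complementation; 0% = DMSO vehicle wells and 100% = clavulanate BLA inhibitor wells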
BLA counter: beta-lactamase reporter inhibitors in CHO cells, artefact control for TLR9-MyD88 binding inhibitor project, cell-based, fluorescence; shares compounds with TLR9-MyD88 inh; CHO-BLA cells, CCF4 FRET ratio, BLA reporter; inhibition, % at 4.98 µM; actives 7% (n = 680); AID 540251, 2011;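 active = mean inhibition above a 50% cutoff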;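 also: counterscreen of TLR9-MyD88 hits on CMV-driven BLA in CHO-K1 cells; 0% = DMSO alone and 100% = clavulanate blocking BLA; higher means less blue over green ratio so more BLA blockade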
TLR9 CHO cytotox: CHO cell viability loss – luminescence, single concentration, cytotoxicity control for TLR9-MyD88 binding inhibitor project; shares compounds with TLR9-MyD88 inh; TLR9-MyD88 CHO cells cytotoxicity; inhibition, % at 4.98 µM; actives 39% (n = 680); in the data active = inhibition above about 11%
Starred values were filed as active, the others as inactive; · = not tested or not shown.

SMILES | NOD2-RIPK2 inh | NTR1 agonist | MC4R antagonist | MC4R barr agon | TLR9-MyD88 inh | TLR4-MyD88 BLA | TLR9-MyD88 cf | BLA counter | TLR9 CHO cytotox
O=C(COc1ccc(C2SCCS2)cc1)Nc1ccc(Cl)cc1 | 11 | 1 | 10 | -1 | 3 | · | · | · | ·
COc1ccc(CNC(=O)c2cc(-c3ccc(OC)c(OC)c3)on2)cc1 | -4 | 1 | 5 | 5 | 23* | -5 | 1 | 0 | -4
Cc1ccc(N=N/C(=C\O)C(=O)c2ccc(Cl)cc2)cc1 | -10 | 11 | -5 | 2 | 21* | -12 | 6 | 4 | 11*
Cc1ccc(-c2nnn3c2nc(Cl)c2ccccc23)cc1 | 1 | · | -8 | -3 | -6 | 24 | · | · | ·
O=C(NCCCN1CCOCC1)c1ccc2c(c1)N(Cc1cccc(Cl)c1)C(=O)CS2 | -9 | -2 | 10 | -2 | -1 | · | · | · | ·
CSc1ccc(CNC(=O)C2(C)CCCN(C(C)=O)C2)cc1 (stereo not drawn) | 6 | · | 6 | -1 | · | · | · | · | ·
O=C(NC1CCCCC1)c1cccc2c1C(=O)c1ccc(N3CCC(Cc4ccccc4)CC3)cc1S2(=O)=O | 21 | -1 | 10 | 1 | 80* | · | 37* | 41 | 1
Cc1nn(-c2ccccc2)c(N)c1C1(O)C(=O)N(C(C)C)c2ccccc21 (stereo not drawn) | 2 | -2 | 11 | -1 | -6 | 10 | · | · | ·
CCOP(=O)(OCC)C(C#N)=C1SCN(c2ccccc2)CS1 | -4 | -1 | 1 | -1 | -1 | -14 | · | · | ·
Cc1ccc(S(=O)(=O)N2CCN(CC(=O)N/N=C\c3ccc(Cl)c([N+](=O)[O-])c3)CC2)cc1 | 12 | 2 | 14 | -2 | 5 | -7 | · | · | ·
O=C(CCN1C(=O)c2ccccc2S1(=O)=O)Nc1ccccc1 | -2 | -2 | -5 | -2 | -5 | -1 | · | · | ·
O=C(CSc1n[nH]c(-c2ccccc2)n1)Nc1ccc(N2CCOCC2)cc1 | 0 | 0 | 9 | -1 | -2 | -6 | · | · | ·
CCOc1cc(/C=N/NC(=S)Nc2ccccc2C(F)(F)F)ccc1OCC(=O)N1CCOCC1 | -9 | 5 | -1 | 1 | -3 | -10 | · | · | ·
CC(NC(=O)OCc1ccccc1)C(=O)Oc1cc2oc(=O)cc(-c3ccccc3)c2cc1Cl (stereo not drawn) | 38* | 1 | 17 | 1 | 34* | 5 | 16 | 22 | -10
N#Cc1c(NC(=S)NC(=O)c2ccccc2)sc2c1CCC2 | -3 | 4 | 20 | 1 | 0 | -12 | · | · | ·
O=C1N/C(=N\S(=O)(=O)c2ccccc2)S/C1=C\c1cc([N+](=O)[O-])ccc1O | 11 | -1 | 0 | 0 | 25* | · | 9 | 13 | 0
CCOC(=O)c1c(C)nc2sc(C(=O)Nc3ccccc3)c(N)c2c1-c1ccc(OC)cc1 | 14 | 5 | 5 | -1 | 31* | 19 | 19 | 19 | 15*
CC(C)(C)c1ccc(C2=CC(c3ccccc3F)n3ncnc3N2)cc1 (stereo not drawn) | 15 | 2 | 2 | 0 | 22* | · | -4 | -8 | 5
C=C(C)CN(CC)C(=O)CN1C(=O)NC2(CCCc3ccccc32)C1=O (stereo not drawn) | -19 | 0 | 1 | -2 | -2 | · | · | · | ·
CN=c1scc(-c2cccs2)n1/N=C/c1ccccc1O | 6 | 10 | 11 | -1 | 26* | -5 | 8 | 6 | 9
Cc1cc(C)c(NC(=S)N2CCN(c3ccc([N+](=O)[O-])cn3)CC2)cc1C | -10 | -2 | 10 | -1 | 3 | · | · | · | ·
Cc1ccc(/C=C2/NC(=O)N(Cc3ccc(Br)cc3)C2=O)o1 | 12 | 0 | 13 | 6 | 22* | -4 | 2 | 2 | 13*
Cc1ccc(-n2nc3c(c2NC(=O)c2c(F)cccc2Cl)CS(=O)(=O)C3)cc1C | 21 | -1 | 8 | -2 | 22* | · | 11 | 16 | 4
CC1=C(C(=O)N(C)C)CC(CC(=O)NC2CCCC2)C(=O)N1Cc1ccccc1 (stereo not drawn) | -2 | · | -1 | -2 | -10 | · | · | · | ·
CCC(=O)NC(Cc1ccccc1)c1nc2ccccc2[nH]1 (stereo not drawn) | -4 | 2 | 6 | -1 | -2 | · | · | · | ·
SMILES | NOD2-RIPK2 inh | NTR1 agonist | MC4R antagonist | MC4R barr agon | TLR9-MyD88 inh | TLR4-MyD88 BLA | TLR9-MyD88 cf | BLA counter | TLR9 CHO cytotox
Cc1nc(N)c2c(Cc3cccc4ccccc34)nn(C(C)(C)C)c2n1 | 7 | 12 | -22 | 3 | 7 | · | · | · | ·
CCOc1cc(N2CCOCC2)c(OCC)cc1NC(=O)CN1C(=O)NC2(CCCCC2)C1=O | 2 | -2 | 2 | 1 | 4 | · | · | · | ·
O=C(N/N=C\c1c[nH]c2ccccc12)c1ccc(O)cc1 | 3 | 0 | 0 | -1 | 21* | · | 0 | 0 | 1
C=CCCCCCCCCc1nc(SCC(=O)O)n[nH]1 | 1 | 1 | 2 | -1 | 32* | · | -5 | -1 | 1
CC(=O)C1=C(C)NC(SCC(=O)c2ccc(Cl)c(Cl)c2)=C(C#N)C1c1ccco1 (stereo not drawn) | 4 | 2 | 13 | 0 | 21* | 18 | 7 | 8 | 9
COc1ccc(/C=C2\C(=O)NC(=O)c3ccccc32)cc1OC | -5 | · | -21 | -2 | 31* | · | 54* | 58* | 26*
COc1ccc(NC(=S)N(CCCOC(C)C)C2CCN(C(C)=O)CC2)cc1Cl | -3 | 0 | 17 | 2 | -6 | · | · | · | ·
COc1cc(-c2nc3ccc4ccccc4c3c3c2CCC3)cc(OC)c1O | -1 | 18 | 20 | 5 | -7 | -9 | · | · | ·
COc1cc(/C=C/C(=O)c2ccc3c(c2)OCO3)cc(Cl)c1O | 11 | 2 | 19 | -2 | 22* | · | 16 | 20 | 3
O=C(OCn1ncc(Cl)c(Cl)c1=O)c1ccccc1Cl | 54* | · | 21 | 2 | 31* | 16 | 28* | 23 | 99*
